Assays:
[1] = Cytotoxicity against human fibroblasts after 48 hrs by SRB assay; assay type: cell-based; settings: Fibroblast
In short: (§1)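 Melanoma lines and control fibroblasts grown at 37 °C, 5% CO2, then exposed to a wide concentration range for 48 h in round-bottom 96-well plates. Fixed with 10% TCA, stained with SRB, protein read at 560 nm. IC50 (50% growth inhibition versus untreated) obtained by nonlinear regression.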

[2] = test system: A-375; assay: Antiproliferative activity against human A375 cells after 48 hrs by SRB assay; assay type: functional, cell-based; settings: A-375, 48 h; in short: as §1
[3] = Antiproliferative activity against human WM164 cells after 48 hrs by SRB assay; assay type: functional, cell-based; settings: WM164, 48 h; in short: as §1
[4] = test system: DU-145; assay: Antiproliferative activity against human DU145 cells after 96 hrs by SRB assay; assay type: functional, cell-based; settings: DU-145, 96 h
In short: (§2)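 Prostate lines in RPMI1640/10% FBS; RH7777 in DMEM/10% FBS. Cells TCA-fixed, stained with 0.4% SRB, absorbance read at 540 nm. IC50 from nonlinear regression of % survival against concentration.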

[5] = test system: RH7777; assay: Cytotoxicity against rat RH7777 cells after 96 hrs by SRB assay; assay type: cell-based; settings: RH7777, 96 h; in short: as §2
[6] = test system: PPC-1; assay: Antiproliferative activity against human PPC1 cells after 96 hrs by SRB assay; assay type: functional, cell-based; settings: PPC-1, 96 h; in short: as §2
[7] = test system: LNCaP; assay: Antiproliferative activity against human LNCAP cells after 96 hrs by SRB assay; assay type: functional, cell-based; in short: as §2
[8] = test system: PC-3; assay: Antiproliferative activity against human PC3 cells after 96 hrs by SRB assay; assay type: functional, cell-based; settings: PC-3, 96 h
[9] = test system: RH7777; assay: Selectivity ratio of IC50 for rat RH7777 cells to IC50 for human prostate cancer cells
In short: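 Ratio of RH7777 IC50 to the mean IC50 over four prostate lines (DU 145, PC-3, LNCaP, PPC-1). Prostate lines grown in RPMI1640/10% FBS and RH7777 in DMEM/10% FBS. Read by SRB (0.4%) at 540 nm; IC50 by nonlinear regression.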

[10] = Antiproliferative activity against mouse B16-F1 cells after 48 hrs by SRB assay; assay type: functional, cell-based; settings: B16-F1, 48 h; in short: as §1
[11] = Selectivity ratio of IC50 for human fibroblasts to IC50 for human melanoma cells; assay type: ADME; settings: human fibroblasts and human melanoma cells, read-out: Ratio IC50

SMILES	IC50 [1]	IC50 [2]	IC50 [3]	IC50 [4]	IC50 [5]	IC50 [6]	IC50 [7]	IC50 [8]	Ratio IC50 [9]	IC50 [10]	selectivity ratio [11]
CCCCCCCCCCCCCCCCNC(=O)[C@@H](N)CSC	61.2 µM	12.9 µM	14.4 µM								
CCCCCCCCCCCCCCCCNC(=O)[C@H](CSC)NCc1ccc(NC(C)=O)cc1	> 100 µM	108 µM	145 µM								
CCCCCCCCCCCCCCCCNC(=O)[C@@H](N)CSCc1ccccc1	16.4 µM	15.1 µM	12.8 µM								
CCCCCCCCCCCCCCCCNC(=O)CNCc1ccc(NC(C)=O)cc1	24 µM	11.9 µM	10.2 µM								
CCCCCCCCCCCCNC(=O)[C@@H]1CSC(c2ccc(N)cc2)N1 (mixture of isomers)				2.4 µM	7.3 µM	1.2 µM	2 µM	2.9 µM	3.4		
CCCCCCCCCCCCCCNC(=O)[C@H]1CSC(c2cc(OC)c(OC)c(OC)c2)N1 (mixture of isomers)				2.1 µM	5.8 µM	0.7 µM	1.9 µM	2.9 µM			
CCCCCCCCCCCCCCCCNC(=O)[C@@H]1CSC(c2ccccc2)N1 (mixture of isomers)	2.2 µM		0.7 µM								
CCCCCCCCCCNC(=O)[C@@H]1CSC(c2cc(OC)c(OC)c(OC)c2)N1 (mixture of isomers)				4.1 µM	6 µM	2.1 µM	2.2 µM	4.4 µM			
CCCCCCCCCCCCNC(=O)[C@@H]1CSC(c2cc(OC)c(OC)c(OC)c2)N1 (mixture of isomers)				2.8 µM	6.5 µM	1 µM	1.4 µM	2.9 µM			
CCCCCCCCCCCCCCNC(=O)[C@@H]1CSC(c2cc(OC)c(OC)c(OC)c2)N1 (mixture of isomers)				2.2 µM	6.1 µM	0.6 µM	2 µM	2.6 µM			
CCCCCCCCNC(=O)[C@@H]1CSC(c2cc(OC)c(OC)c(OC)c2)N1 (mixture of isomers)				17.3 µM	> 20 µM	14 µM	2.7 µM	> 20 µM			
CCCCCCCCCCCCCCCCNC(=O)[C@@H]1CSC(c2ccc(N)cc2)N1 (mixture of isomers)				2.6 µM	9.4 µM	0.6 µM	1.5 µM	2.4 µM	5.3		
CCCCCCCCCCCCCCCCCCN(C)C(=O)[C@@H]1CSC(c2ccc(NC(C)=O)cc2)N1 (mixture of isomers)	> 100 µM	20.6 µM	10.7 µM	3.9 µM	9.2 µM	0.8 µM	1.8 µM	3.7 µM	3.6	18.9 µM	
CC(=O)Nc1ccc(C2N[C@H](C(=O)NC34CC5CC(CC(C5)C3)C4)CS2)cc1 (mixture of isomers)	> 100 µM	138 µM	128 µM	> 20 µM	> 20 µM	> 20 µM	5.7 µM	> 20 µM		96.5 µM	
CCCCCCCCC/C=C\CCCCCCCNC(=O)[C@@H]1CSC(c2ccc(OC)c(OC)c2)N1 (mixture of isomers)	18.3 µM	1.6 µM	1.2 µM	2 µM	10 µM	0.6 µM	1.3 µM	2.6 µM	6.2	3.3 µM	9
CCCCCCCCCCCCCCCCNC(=O)[C@@H]1CSC(c2cccc(NC(C)=O)c2)N1 (mixture of isomers)	6.3 µM	1.5 µM	1.1 µM	2.3 µM	4.9 µM	0.5 µM	1.4 µM	1.6 µM	3.4	2.2 µM	3.9

SMILES	IC50 [1]	IC50 [2]	IC50 [3]	IC50 [4]	IC50 [5]	IC50 [6]	IC50 [7]	IC50 [8]	Ratio IC50 [9]	IC50 [10]	selectivity ratio [11]
CCCCCCCCC/C=C/CCCCCCCNC(=O)[C@@H]1CSC(c2cc(OC)c(OC)c(OC)c2)N1 (mixture of isomers)	4 µM	1.8 µM	1.1 µM	0.9 µM	6.8 µM	0.3 µM	0.6 µM	1.2 µM	9.1	3.2 µM	2
CCCCCCCCCCCCCCCCNC(=O)[C@@H]1CSC(c2ccc(NS(C)(=O)=O)cc2)N1 (mixture of isomers)	> 100 µM	50.6 µM	18.6 µM	> 20 µM	> 20 µM	1.1 µM	4.8 µM	> 20 µM		114 µM	
CCCCCCCCCCCCCCCCNC(=O)[C@@H]1CSC(c2ccc(NC(N)=O)cc2)N1 (mixture of isomers)	7.2 µM	3.6 µM	1.7 µM	3.2 µM	6.7 µM	0.5 µM	1.8 µM	2.5 µM	3.4		1.8
CCCCCCCCCCCCCCCCNC(=O)[C@@H]1CSC(c2cccc(OC)c2)N1 (mixture of isomers)	2.5 µM	1.8 µM	1.2 µM	1.1 µM	3.6 µM	0.2 µM	0.5 µM	1 µM	5.1	3 µM	1.3
CCCCCCCCCCCCCCCCNC(=O)[C@@H]1CSC(c2ccc(OC)cc2)N1 (mixture of isomers)		1.5 µM	1 µM	2.2 µM	8.4 µM	0.4 µM	1.1 µM	2.7 µM	5.3	2.3 µM	5.1
CC(=O)Nc1ccc(C2N[C@H](C(=O)NC3C4CC5CC(C4)CC3C5)CS2)cc1 (mixture of isomers)	> 100 µM	66 µM	64.4 µM	> 20 µM	> 20 µM	> 20 µM	9.7 µM	> 20 µM		108 µM	
CC(=O)Nc1ccc(C2N[C@H](C(=O)Nc3ccc4c(c3)Cc3ccccc3-4)CS2)cc1 (mixture of isomers)											11.3
CCCCCC/C=C\CCCCCCCCNC(=O)[C@@H]1CSC(c2ccc(NC(C)=O)cc2)N1 (mixture of isomers)	14 µM	1.9 µM	2 µM	2.4 µM	7.6 µM	1.1 µM	1.8 µM	2.5 µM	3.9	2.1 µM	7
CCCCCCCCC#CCCCCCCCCCNC(=O)[C@@H]1CSC(c2ccc(NC(C)=O)cc2)N1 (mixture of isomers)	7 µM	2.7 µM	1.3 µM	1.8 µM	6.6 µM	0.7 µM	2 µM	2.1 µM	4	1.6 µM	3.8
CCCCCCCCCCCCCCCCOC(=O)[C@@H]1CSC(c2ccc(NC(C)=O)cc2)N1 (mixture of isomers)	> 100 µM	28 µM	18.5 µM	> 20 µM	> 20 µM	> 20 µM	> 20 µM	> 20 µM		41.9 µM	
CCCCCCCCC/C=C\CCCCCCCNC(=O)[C@@H]1CSC(c2cc(OC)c(OC)c(OC)c2)N1 (mixture of isomers)	4.8 µM	2.4 µM	1.3 µM	1.2 µM	8.4 µM	0.5 µM	0.7 µM	1.5 µM	8.6	4.7 µM	1.7
CCCCCCCCC/C=C/CCCCCCCNC(=O)[C@@H]1CSC(c2ccccc2)N1 (mixture of isomers)	12.4 µM	5.3 µM		1.5 µM	8.9 µM	0.6 µM	1.4 µM	2.1 µM	6.5	10.1 µM	2.1
CC(=O)Nc1ccc(C2N[C@H](C(=O)Nc3nc4ccccc4s3)CS2)cc1 (mixture of isomers)	> 100 µM	45.9 µM	> 100 µM	> 20 µM	> 20 µM	> 20 µM	> 20 µM	> 20 µM		55.3 µM	
CN(C)/N=N/c1[nH]cnc1C(N)=O [DACARBAZINE]	> 100 µM	> 100 µM	> 100 µM							> 100 µM	
CNC(=O)c1cc(Oc2ccc(NC(=O)Nc3ccc(Cl)c(C(F)(F)F)c3)cc2)ccn1 [SORAFENIB]			5 µM							4.9 µM	3
